Tb hexokinase: T. brucei hexokinase 1 inhibition. recombinant TbHK1, G6PDH-coupled NADH A340. inhibition, % at 10 µM. 220,000 compounds, 0.11% hits;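 active = inhibition of 50% or more in the single-dose primary screen; inactive = inhibition below 50%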
G6PDH CS: inhibits Leuconostoc G6PDH, flagging false hits in G6PDH-based assays; Purified L. mesenteroides G6PDH, diaphorase/resazurin coupled fluorescence, 45 min; inhibition, % at 5 µM; 200,000 compounds, 0.12% hits; AID 1020; in the data active = inhibition above about 50%
HKDC1 inh: HKDC1 (human) hexokinase inhibition | Q2TB90 | recombinant HKDC1, G6PDH/diaphorase resazurin coupled fluorescence | inhibition, % at 20 µM | 340,000 compounds, 0.16% hits;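 active = inhibition above about 35% when tested at 20 µM, limit read from the data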;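 note: plate controls were DMSO wells with enzyme for no effect and DMSO wells lacking enzyme for full effect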
Target sequence (Q2TB90 whole entry, looked up): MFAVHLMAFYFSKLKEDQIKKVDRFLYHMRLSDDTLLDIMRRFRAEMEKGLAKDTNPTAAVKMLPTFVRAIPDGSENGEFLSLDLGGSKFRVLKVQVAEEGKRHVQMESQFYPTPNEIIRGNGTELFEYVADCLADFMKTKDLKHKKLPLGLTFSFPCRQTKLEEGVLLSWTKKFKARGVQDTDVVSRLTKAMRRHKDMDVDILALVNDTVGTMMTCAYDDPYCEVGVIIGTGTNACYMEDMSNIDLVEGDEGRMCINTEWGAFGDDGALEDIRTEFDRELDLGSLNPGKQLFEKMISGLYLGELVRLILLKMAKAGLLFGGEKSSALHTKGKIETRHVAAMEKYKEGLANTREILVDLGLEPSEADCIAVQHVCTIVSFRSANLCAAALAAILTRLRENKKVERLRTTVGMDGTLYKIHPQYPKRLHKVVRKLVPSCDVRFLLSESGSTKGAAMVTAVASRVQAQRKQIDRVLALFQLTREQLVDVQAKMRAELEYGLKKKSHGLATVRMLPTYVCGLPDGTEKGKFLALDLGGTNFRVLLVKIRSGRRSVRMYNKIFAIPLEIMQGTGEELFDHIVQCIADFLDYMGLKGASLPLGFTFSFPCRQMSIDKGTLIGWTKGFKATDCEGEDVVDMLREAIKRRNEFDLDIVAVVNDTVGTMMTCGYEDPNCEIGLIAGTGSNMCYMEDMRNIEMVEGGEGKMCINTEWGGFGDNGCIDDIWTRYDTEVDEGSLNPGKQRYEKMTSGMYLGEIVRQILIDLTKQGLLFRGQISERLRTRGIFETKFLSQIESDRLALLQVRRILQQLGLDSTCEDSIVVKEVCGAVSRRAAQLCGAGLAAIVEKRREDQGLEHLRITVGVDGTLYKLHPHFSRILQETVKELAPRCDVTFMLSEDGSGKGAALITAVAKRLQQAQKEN
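Assay system – recombinant HKDC1 (HK5) hexokinase enzyme, produced in-house · Input – HKDC1 at 5 µg/mL · Reagent – glucose plus 1 mM ATP as hexokinase substrates · Timing – 90 min reaction incubation at room temperature, dark · Measured by – G6PDH/diaphorase-coupled fluorescence, 1 mM NADP, 100 µM resazurin, 525/613 nm · Benchmarks – DMSO-enzyme wells negative, buffer-substituted wells positive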
Diaph inh CS: counter-screen for diaphorase-based assays: diaphorase inhibitors and chemical oxidizers; AID 1217; inhibition, % at 20 µM; diaphorase resazurin-to-resorufin fluorescence, NADH, 16 min; bacterial (C. kluyveri) enzyme, not human; 190,000 compounds, 0.69% hits;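 active = primary screen inhibition at 20 µM above a set limit, cut at about 50% in these data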;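 note: plate controls were DMSO with full reaction for no effect and wells lacking NADH for full effect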
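Benchmarks: positive control wells lacking NADH, neutral wells with DMSO only. System: bacterial diaphorase enzyme (C. kluyveri). Input: 0.14 U/mL diaphorase, enzyme working solution. Detection: resorufin fluorescence, excitation 544 nm, emission 590 nm. Times: 16-min room-temperature incubation before reading.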
PfGluPho inh: PfG6PD (Plasmodium falciparum) enzyme inhibition. inhibition, % at 20 µM. 350,000 compounds, 0.78% hits. PfGluPho enzyme, NADPH resazurin-diaphorase fluorescence;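 active = inhibition reaching at least a set limit at 20 µM in the primary screen, cut at about 59% in these data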;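 note: 0% = DMSO wells with substrate and 100% = DMSO wells lacking glucose-6-phosphate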
PfG6PD confirm: confirmation of Plasmodium falciparum G6PD inhibitors; shares compounds with PfGluPho inh; AID 504753; inhibition, % at 20 µM; 2,400 compounds, 34% hits; recombinant PfGluPho, NADPH-diaphorase-resazurin fluorescence;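 active = inhibition of at least 50% at 20 µM in any single replicate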;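 note: 0% = DMSO with substrate and 100% = DMSO lacking glucose-6-phosphate substrate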
Diaphorase 10uM: inhibits diaphorase or oxidizes, flagging false PfG6PD hits; shares compounds with PfGluPho inh; diaphorase-coupled resazurin reduction, fluorescence, NADPH 10 uM; inhibition, % at 20 µM; 820 compounds, 39% hits;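 active = average inhibition reaching 50% or more with the compound at 20 µM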;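 note: resorufin red fluorescence formed as diaphorase reduces resazurin using NADPH; 0% = DMSO with enzyme and 100% = DMSO without enzyme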
Diaphorase 30uM: inhibits diaphorase or oxidizes, flagging false PfG6PD hits | shares compounds with PfGluPho inh | Diaphorase/resazurin coupled assay, resorufin fluorescence, 30 uM NADPH | inhibition, % at 20 µM | 820 compounds, 29% hits | AID 504863;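 active = inhibition averaging 50% or more, tested at 20 µM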;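 note: 0% = DMSO with enzyme and 100% = DMSO wells lacking diaphorase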
The depositor's hits bear a star; . = no result given. In the library only some 1.3% were active in any assay of this set; here they are far more common.

SMILES	Tb hexokinase	G6PDH CS	HKDC1 inh	Diaph inh CS	PfGluPho inh	PfG6PD confirm	Diaphorase 10uM	Diaphorase 30uM
CCOC(=O)C1=C(c2ccccc2)NC(=O)NC1c1cccc(OC)c1OC (centres undefined)	.	.	-4	.	-6	.	.	.
Clc1ccc2nc(-c3ccc(Br)s3)cn2c1	-10	-32	-5	23	80*	51*	38	42
Nc1ccc(S(N)(=O)=O)cc1N	6	.	8	.	60*	4	.	.
CCOC(=O)CNc1c(-c2ccc(OC)cc2)nc2ccc(Cl)cn12	-14	4	-2	11	74*	26	.	.
COc1ccc(-c2cn3cc(Cl)ccc3n2)cc1OC	-20	9	-2	8	133*	77*	62*	57*
CN1c2cccc3cccc(c23)N(C)C1(C)C	-13	8	14	52*	71*	39	.	.
CC[n+]1c(/C=C2\C=C(C)CC(C)C2)sc2ccccc21 (centres undefined)	-20	3	10	15	49	.	.	.
COc1ccc(-c2csc(NC(=O)COC(=O)c3ccco3)n2)cc1	1	16	-3	7	60*	16	.	.
CC(=O)c1ccc(NC(=O)c2ccc(C)c(S(=O)(=O)N3CCOCC3)c2)cc1	.	.	-1	.	10	.	.	.
CCN(CC)c1ccc(NC(=O)c2ccc(=O)[nH]c2)cc1S(=O)(=O)Nc1ccccc1OC	-3	10	0	32	62*	41	.	.
CC(=O)Nc1ccc(NC(=O)C(C)OC(=O)CCC2CCCC2)cc1 (centres undefined)	.	.	-3	.	2	.	.	.
CCC(=O)c1ccc(OCC(=O)OCC(=O)Nc2cccc(S(=O)(=O)N3CCOCC3)c2)cc1	.	.	-3	.	7	.	.	.
CSc1nc(O)c(/C=C2\C=Nc3ccccc32)[nH]1	-2	9	-3	21	13	.	.	.
C1CCN(Cc2nnnn2C2CCCC2)CC1	-7	10	-7	5	-7	.	.	.
COc1ccc(CCn2c(NN=C(C)C)nc3c2c(=O)[nH]c(=O)n3C)cc1	-11	.	10	.	118*	51*	-1	-7
N#CC1=C2SCN(c3ccc(F)cc3)CN2C(=O)CC1c1cccc(F)c1 (centres undefined)	-16	42	17	48	69*	25	.	.
C=CCn1c(O)c(C2=c3ccccc3=NC2=O)c2ccccc21	.	.	8	.	7	.	.	.
O=C(Nc1cccc([N+](=O)[O-])c1)c1cc2ccccc2cc1O	-17	.	0	.	73*	11	.	.
Cc1cc(NCCCCCCCNc2cc(C)nc3cc([N+](=O)[O-])ccc23)c2ccc([N+](=O)[O-])cc2n1	.	.	7	.	78*	12	.	.
O=S(=O)(Nc1ccccc1F)c1cccc(NC(=S)NCCN2CCOCC2)c1	.	.	-18	.	96*	77*	-1	-10
COc1ccc(NC(=O)c2ccc3[nH]c(C)c(C)c3c2)c(OC)c1	.	.	3	.	62*	-4	.	.
COc1ccc(-c2cn3cc(C)ccc3n2)cc1Br	-3	4	15	5	103*	54*	45	30
COc1ccc(CC(=S)N2CCOCC2)cc1	0	-4	-12	3	66*	10	.	.
CC(=O)Nc1ccc(S(=O)(=O)NNc2ccc([N+](=O)[O-])cc2)cc1	.	.	2	.	75*	33	.	.
Cc1ccc(C)c(S(=O)(=O)N2CCN(C(=O)CN3C(=O)NC(C)(C)C3=O)CC2)c1	.	.	-8	.	-4	.	.	.
SMILES	Tb hexokinase	G6PDH CS	HKDC1 inh	Diaph inh CS	PfGluPho inh	PfG6PD confirm	Diaphorase 10uM	Diaphorase 30uM
Cc1cc(C(=O)CSc2nnnn2C)c(C)n1-c1ccc2c(c1)OCCO2	3	7	6	9	11	.	.	.
CN(C(=O)c1cc2n(n1)C(C(F)(F)F)CC(c1ccco1)N2)c1ccc(OC(F)(F)F)cc1 (centres undefined)	2	-4	3	-8	5	.	.	.
CCc1nnc(NC(=O)c2cccc(NC(=O)C(C)C)c2)s1	-5	2	-3	4	6	.	.	.
COC(=O)Cc1ccc(O)c(N)c1	8	18	7	24	-4	.	.	.
CCOC(=O)C1Nc2ccc(C(=O)O)cc2C2C=CCC12 (centres undefined)	.	.	19	.	62*	21	.	.
Cc1ccc(-c2nn(C)c(=O)c3ccccc23)cc1CNC(=O)/C=C/c1ccccc1	-8	0	4	-7	77*	76*	59*	50
